NR3A LBD binder = binders of NR3A ligand-binding domain, primary screen, biophysical, differential scanning fluorimetry, uHTS; Glutamate receptor ionotropic, NMDA 3A (GRIN3A) ligand-binding domain; NR3A LBD differential scanning fluorimetry, Tm shift; 0% = protein alone, 100% = glycine-bound protein; Tm shift relative to glycine control, % at 25 µM; actives 2.5% (n = 340,000); AID 1259313, 2017;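 active = melting temperature shift of at least 10% of the positive control shift, at one fixed dose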
T cell modulator = modulators of CD8 T cell-vesicle binding, primary screen, mouse 2C CD8+ T cells, flow cytometry | 2C CD8+ T cell-vesicle binding; stronger effect = lower value | response (vesicle binding), % at 7 µM | actives 0.068% (n = 330,000);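 active = response, share of CD8 T cells binding vesicles, and their 90th percentile fluorescence all below set limits, cut at about 80% in these data, passing the limit was not always enough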;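 also: values below 100% mean blocked vesicle binding to the CD8+ T cells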
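Assay system: 2C TCR transgenic mouse naive CD8+ T cells, MACS-purified | Read-out: CD8+ gate FL2 mean fluorescence as % of same-row positive control | Signal: High-throughput flow cytometry with anti-B7-1 and anti-CD8 staining | Timing: Binding step 1.5 h, 37 °C, antibody labelling 20 min, ice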
Rtt109 Vps75 = inhibitors of C. albicans Rtt109/Vps75 HAT, primary screen, biochemical, ThioGlo CoA-SH fluorescence, plate reader; actives 0.16% (n = 330,000); purified Rtt109/Vps75, 4 h; Histone acetyltransferase RTT109 (Candida albicans (strain SC5314 / ATCC MYA-2876)), …; inhibition, % at 34.9 µM;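 active = inhibition of at least 50% in every replicate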
JMJD2C inh = inhibitors of GASC-1 histone demethylase, primary screen, biochemical, fluorescence, DELFIA europium | Lysine-specific demethylase 4C (Homo sapiens), Q9H3R0 | inhibition, % at 2.35 µM | GST-JMJD2C(1-420) H3K9me3 demethylation | actives 0.069% (n = 330,000);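 active = more than half of a compound's replicate wells show inhibition beyond 50%, single wells judged on their own value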;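 also: signal counts dimethyl H3K9 product captured on neutravidin plate; 0% = median of DMSO wells and 100% = 0.3 times that DMSO median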
Target sequence (Q9H3R0 1-420 limits assumed): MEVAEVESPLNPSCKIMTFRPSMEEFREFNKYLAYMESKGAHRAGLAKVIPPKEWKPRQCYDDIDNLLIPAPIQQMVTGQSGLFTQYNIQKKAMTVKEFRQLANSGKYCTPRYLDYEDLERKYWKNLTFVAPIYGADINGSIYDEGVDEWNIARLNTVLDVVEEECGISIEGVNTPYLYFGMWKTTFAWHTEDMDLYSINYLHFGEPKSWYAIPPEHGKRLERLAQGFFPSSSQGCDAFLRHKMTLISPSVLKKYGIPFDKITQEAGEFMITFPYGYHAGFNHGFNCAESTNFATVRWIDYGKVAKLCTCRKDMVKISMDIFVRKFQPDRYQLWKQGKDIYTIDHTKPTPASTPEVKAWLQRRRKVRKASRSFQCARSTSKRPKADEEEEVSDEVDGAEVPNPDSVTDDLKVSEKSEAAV
* marks the source's active call; other numbers are inactive results; i = inactive; x = no result given. In the library only some 2.8% were active in any assay of this set; here they are far more common.

SMILES	NR3A LBD binder	T cell modulator	Rtt109 Vps75	JMJD2C inh
Nc1nonc1-n1nnc(C(=O)N/N=C/c2cc(Cl)ccc2O)c1CN1CCCCCC1	x	654.1	-15.9	-2.2
Cc1ccc(C(=O)Nc2ccc(OCc3ccccc3)cc2)s1	14.8*	183.8	0.4	9.0
CSc1cccc(NC(=O)Nc2nc3c(C)cccc3s2)c1	17.8*	270.0	-17.1	-4.2
[O-][n+]1c2ccccc2cc2ccccc21	46.4*	433.5	-32.2	-2.1
CC(C)OC(=O)C(C(=O)C(F)(F)F)c1cc(NS(=O)(=O)c2ccc3ccccc3c2)c2ccccc2c1O (stereo not given)	24.3*	261.7	17.7	-5.6
NC(=O)Cc1ccc(C(=O)CSc2nnc(-c3ccncc3)n2C2CC2)s1	-3.4	175.6	-4.2	1.6
COc1ccc(C(=O)NNC(=O)c2ccc3ccccc3n2)cc1	-2.7	265.9	-2.2	-0.4
COC(=O)c1ccc(C)c(NC(=O)CCSc2ccc(Cl)cc2)c1	31.5*	394.6	10.1	3.0
CC(C)C(NS(=O)(=O)c1c(Cl)cccc1Cl)C(=O)OCC(=O)c1c[nH]c2ccccc12 (stereo not given)	23.3*	233.8	9.8	8.1
CCCCCCCCCCOC(=O)Cn1c(COc2cccc(C)c2)[n+](C)c2ccccc21	0.3	597.9	-0.5	9.6
Cc1nc2ncccn2c1-c1csc(Nc2ccccc2)n1	-1.6	97.2	14.4	-0.5
COc1ccc(COC(=O)c2cccc(S(=O)(=O)N3CCCC3)c2)cc1F	15.0*	222.7	2.0	-0.8
COC(=O)c1ccc(NC(=O)CN2CCN(S(=O)(=O)c3ccc(Br)cc3)CC2)cc1	-5.5	430.2	0.8	8.7
COC(CN(C)S(=O)(=O)c1cc2c3c(c1)CCN3C(=O)CC2)OC	1.2	538.0	-2.4	-4.4
C=CCn1c(=NC(=O)c2ccc(S(=O)(=O)N3CCc4ccccc4C3)cc2)sc2cc(S(N)(=O)=O)ccc21	18.7*	346.5	-8.7	2.8
COc1ccc2cc(C[C@@H]3CC[C@@H](CO)O3)ccc2c1	-2.0	x	-2.0	x
CC(=O)Nc1cccc(NC(=O)c2cc(Cl)ccc2Cl)c1	-0.4	240.0	12.8	4.0
CNc1ccc(/C=C/C(=O)c2ccc(C)cc2)cc1[N+](=O)[O-]	20.6*	195.9	-0.4	-29.2
O=C(OCc1ccccc1)/C(=C/c1ccccc1Cl)NC(=O)c1ccco1	14.8*	i	6.0	-3.2
O=C(NNC(=O)C1CC1)c1cc(Br)c(Br)s1	-1.2	394.0	-4.5	0.3
O=C(c1cc(-c2ccccc2)n[nH]1)N1CCN(S(=O)(=O)c2ccccc2)CC1	-2.7	96.0	0.5	-3.9
N#Cc1ccccc1N/C=C/C(=O)c1ccc(Cl)cc1	35.8*	422.7	x	-1.9
O=C(Nc1ccc(Nc2ccccc2)cc1)c1ccc(Cl)cc1	31.9*	i	-6.6	9.5
O=C(O)CCC(=O)OC1CC2CCC1C2 (stereo not given)	-0.3	201.9	x	7.0
O=C(CN1CCCC1c1cccs1)N1CCN(S(=O)(=O)c2ccccc2)CC1 (stereo not given)	0.5	x	10.2	x
SMILES	NR3A LBD binder	T cell modulator	Rtt109 Vps75	JMJD2C inh
O=C(NNc1c2ccccc2nc2ccccc12)c1ccccc1O	17.8*	212.0	-3.1	2.5
CCNC(=S)Nc1ccc2c(c1)oc1ccccc12	10.2*	715.3	-3.4	-4.7
O=C(NCc1ccccn1)c1cn(Cc2ccccc2)nn1	-0.4	258.9	4.4	64.1*
O=C(/C=C/Nc1ccc(F)cc1)c1ccco1	14.6*	522.6	2.4	3.2
CCOCCCNC(=O)C1(O)c2cc(Br)ccc2NC(=O)N1c1ccc(CC)cc1 (stereo not given)	17.8*	547.6	0.6	-9.2
CCOc1ccc(NC(=S)Nc2ccc(F)cc2)cc1	-7.9	177.0	11.9	4.6
COc1ccc(NS(=O)(=O)c2cc(NC(=O)c3ccc(F)cc3)ccc2OC)cc1	-5.8	256.2	14.2	-11.3
NC(=O)C(=O)N/N=C/c1c[nH]c2ccc(Br)cc12	-5.9	431.8	8.0	-1.0
COc1ccc(C(=O)NCCOC(C)C)cc1OC1CCN(C(C)=O)CC1	-3.2	198.2	9.2	-3.9
COc1cccc(NC(=O)C2CCN(S(=O)(=O)c3ccc4c(c3)N(C(C)=O)CCO4)CC2)c1	17.7*	276.3	8.5	-19.4
COc1ccccc1C(=O)Nc1nnc(S(=O)(=O)N2CCC(C)CC2)s1	-5.8	294.0	8.7	5.6

From PubChem BioAssay
